In ChEMBL document CHEMBL3227986, “Design of species- or isozyme-specific enzyme inhibitors. 1. Effect of thymidine substituents on affinity for the thymidine site of hamster cytoplasmic thymidine kinase” (J Med Chem, 1979):
The source made the active and inactive calls. The calls are words filed in the database; no cut-off is given here.

What was measured:
[1] = target: T1, Thymidine kinase, cytosolic (Cricetulus griseus) (UniProt P09768); assay: Inhibition of thymidine kinase in BHK21 (C13) cells using thymidine as substrate assessed as formation of TMP at 5 mM; type: cell-based; conditions: Mesocricetus auratus
T1 sequence (whole entry): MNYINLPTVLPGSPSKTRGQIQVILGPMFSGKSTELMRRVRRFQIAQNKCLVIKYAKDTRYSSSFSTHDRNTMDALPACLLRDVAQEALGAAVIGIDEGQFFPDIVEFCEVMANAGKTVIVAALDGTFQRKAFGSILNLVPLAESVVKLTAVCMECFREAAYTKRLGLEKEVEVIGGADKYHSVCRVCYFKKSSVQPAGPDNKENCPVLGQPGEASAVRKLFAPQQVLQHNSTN
How it was run: (§1)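 BHK21(C13) 100000g supernatant in Tris-HCl 0.05 M pH 8.0, ATP 5 mM, MgCl2 2.5 mM, [14C]thymidine 3.6 μM, 10 min at 37 °C. Reaction stopped by boiling; [14C]TMP bound to DEAE-cellulose disks and counted by liquid scintillation, corrected for unincubated blanks.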

[2] = target: T1, Thymidine kinase, cytosolic (Cricetulus griseus); assay: Inhibition of thymidine kinase in BHK21 (C13) cells using thymidine as substrate assessed as formation of TMP at 10 mM; type: cell-based; conditions: Mesocricetus auratus; how it was run: as §1
[3] = target: T1, Thymidine kinase, cytosolic (Cricetulus griseus); assay: Effect on thymidine kinase in BHK21 (C13) cells using [14C]thymidine at 5 mM after 10 mins by liquid scintillation spectrometer analysis relative to control in presence of Mg2+; type: cell-based; conditions: Mesocricetus auratus
How it was run: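 BHK21(C13) high-speed supernatant, 10 min at 37 °C, [14C]TMP on DEAE-cellulose disks, scintillation counting. Phosphate donors (nucleoside triphosphates 5 mM, giving 2.5 mM Mg2+ triphosphates) tested with 14.4 μM [14C]thymidine. Inhibitor assays used 0.19 mM [14C]thymidine: 5-iodo nucleosides at 0.19 mM with saturating Mg2+-ATP, or dCTP 5 mM with ATP 5 mM and MgCl2 7.5 mM.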

[4] = target: T2, Thymidine kinase, cytosolic (Homo sapiens) (UniProt P04183); assay: Effect on human cytoplasmic thymidine kinase using [14C]thymidine at 2 mM after 10 mins by liquid scintillation spectrometer analysis relative to control in presence of Mg2+
T2 sequence (whole entry): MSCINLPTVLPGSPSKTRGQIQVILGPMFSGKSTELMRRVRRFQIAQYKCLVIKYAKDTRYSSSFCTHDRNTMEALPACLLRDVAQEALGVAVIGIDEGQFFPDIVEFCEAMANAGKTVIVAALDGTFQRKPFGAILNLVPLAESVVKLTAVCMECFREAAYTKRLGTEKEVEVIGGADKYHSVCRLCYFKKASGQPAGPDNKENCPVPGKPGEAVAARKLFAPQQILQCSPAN

[5] = target: T3, Thymidine kinase 2, mitochondrial (Homo sapiens) (UniProt O00142); assay: Effect on human mitochondrial thymidine kinase using [14C]thymidine at 2 mM after 10 mins by liquid scintillation spectrometer analysis relative to control in presence of Mg2+
T3 sequence (whole entry): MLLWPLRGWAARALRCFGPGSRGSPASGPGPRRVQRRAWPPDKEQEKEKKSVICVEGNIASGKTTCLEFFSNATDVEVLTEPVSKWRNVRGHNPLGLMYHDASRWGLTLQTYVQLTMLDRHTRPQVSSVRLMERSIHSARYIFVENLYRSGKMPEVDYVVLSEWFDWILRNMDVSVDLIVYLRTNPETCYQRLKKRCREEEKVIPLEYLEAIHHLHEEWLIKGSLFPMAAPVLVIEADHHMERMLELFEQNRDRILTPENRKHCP

[6] = target: T1, Thymidine kinase, cytosolic (Cricetulus griseus); assay: Inhibition of thymidine kinase in BHK21 (C13) cells using thymidine as substrate assessed as formation of TMP at 0.1 mM; type: cell-based; conditions: Mesocricetus auratus; how it was run: as §1
[7] = target: T1, Thymidine kinase, cytosolic (Cricetulus griseus); assay: Inhibition of thymidine kinase in BHK21 (C13) cells using thymidine as substrate assessed as formation of TMP at 0.2 mM; type: cell-based; conditions: Mesocricetus auratus; how it was run: as §1
[8] = target: T1, Thymidine kinase, cytosolic (Cricetulus griseus); assay: Activity at thymidine kinase in BHK21 (C13) cells at 400 uM after 30 mins relative to thymidine; type: cell-based; conditions: Mesocricetus auratus
How it was run: (§2)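 Radiolabeled thymidine or 2'-deoxyuridine derivatives tested as substrates: 40 μL BHK21(C13) 100000g supernatant, Tris-HCl 0.05 M pH 8.0, ATP 5 mM, MgCl2 2.5 mM, no thymidine, 30 min at 37 °C. Products separated by paper electrophoresis in 0.05 M triethylammonium bicarbonate pH 7.6; radioactivity counted in the TMP region.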

[9] = target: T3, Thymidine kinase 2, mitochondrial (Homo sapiens); assay: Inhibition of human mitochondrial thymidine kinase using [14C]thymidine at 0.19 mM after 10 mins by liquid scintillation spectrometer analysis relative to control in presence of Mg2+
[10] = target: T1, Thymidine kinase, cytosolic (Cricetulus griseus); assay: Inhibition of thymidine kinase in BHK21 (C13) cells using [14C]thymidine at 200 uM after 10 mins by liquid scintillation spectrometer analysis relative to control in presence of Mg2+; type: cell-based; conditions: Mesocricetus auratus
[11] = target: T1, Thymidine kinase, cytosolic (Cricetulus griseus); assay: Inhibition of thymidine kinase in BHK21 (C13) cells using thymidine as substrate assessed as formation of TMP at 6.6 mM; type: cell-based; conditions: Mesocricetus auratus; how it was run: as §1
[12] = target: T1, Thymidine kinase, cytosolic (Cricetulus griseus); assay: Inhibition of thymidine kinase in BHK21 (C13) cells using thymidine as substrate assessed as formation of TMP at 13.2 mM; type: cell-based; conditions: Mesocricetus auratus; how it was run: as §1
[13] = target: T1, Thymidine kinase, cytosolic (Cricetulus griseus); assay: Inhibition of thymidine kinase in BHK21 (C13) cells using thymidine as substrate assessed as formation of TMP at 6 mM; type: cell-based; conditions: Mesocricetus auratus; how it was run: as §1
[14] = target: T1, Thymidine kinase, cytosolic (Cricetulus griseus); assay: Inhibition of thymidine kinase in BHK21 (C13) cells using thymidine as substrate assessed as formation of TMP at 12 mM; type: cell-based; conditions: Mesocricetus auratus; how it was run: as §1
[15] = target: T1, Thymidine kinase, cytosolic (Cricetulus griseus); assay: Activity at thymidine kinase in BHK21 (C13) cells at 54 to 542 uM after 30 mins relative to thymidine; type: cell-based; conditions: Mesocricetus auratus; how it was run: as §2
[16] = target: T4, Thymidine kinase, cytosolic (Mus musculus, UniProt P04184); assay: Competitive inhibition of thymidine kinase in mouse Ehrlich's ascites cells
T4 sequence (P04184 whole entry): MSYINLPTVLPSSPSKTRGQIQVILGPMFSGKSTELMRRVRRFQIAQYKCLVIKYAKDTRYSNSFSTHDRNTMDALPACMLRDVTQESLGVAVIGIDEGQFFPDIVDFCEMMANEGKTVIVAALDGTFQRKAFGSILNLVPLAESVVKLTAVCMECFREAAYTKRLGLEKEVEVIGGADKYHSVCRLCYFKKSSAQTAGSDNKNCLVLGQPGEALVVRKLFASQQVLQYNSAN

[17] = target: T1, Thymidine kinase, cytosolic (Cricetulus griseus); assay: Inhibition of thymidine kinase in BHK21 (C13) cells using thymidine as substrate assessed as formation of TMP at […]; type: cell-based; conditions: Mesocricetus auratus
[18] = target: T1, Thymidine kinase, cytosolic (Cricetulus griseus); assay: Inhibition of thymidine kinase in BHK21 (C13) cells using thymidine as substrate assessed as formation of TMP at 0.74 mM; type: cell-based; conditions: Mesocricetus auratus; how it was run: as §1
[19] = target: T1, Thymidine kinase, cytosolic (Cricetulus griseus); assay: Inhibition of thymidine kinase in BHK21 (C13) cells using thymidine as substrate assessed as formation of TMP at 7.8 mM; type: cell-based; conditions: Mesocricetus auratus; how it was run: as §1
[20] = target: T1, Thymidine kinase, cytosolic (Cricetulus griseus); assay: Inhibition of thymidine kinase in BHK21 (C13) cells using thymidine as substrate assessed as formation of TMP at 15.5 mM; type: cell-based; conditions: Mesocricetus auratus; how it was run: as §1

Structure (SMILES): CCNc1ccn([C@H]2C[C@H](O)[C@@H](CO)O2)c(=O)n1
- inhibition [1]: 24%
- inhibition [2]: 38%

Structure (SMILES): Nc1ncnc2c1ncn2[C@H]1C[C@H](O)[C@@H](COP(=O)(O)OP(=O)(O)OP(=O)(O)O)O1
- Activity [3]: 107%
- Activity [4]: 108%
- Activity [5]: 56%

Structure (SMILES): CCCn1c(=O)c(C)cn([C@H]2C[C@H](O)[C@@H](CO)O2)c1=O
- inhibition [6]: 16%
- inhibition [7]: 34%

Structure (SMILES): Nc1ncnc2c1ncn2[C@@H]1O[C@H](COP(=O)(O)OP(=O)(O)OP(=O)(O)O)[C@@H](O)[C@H]1O
- Activity [3]: 100%
- Activity [4]: 100%
- Activity [5]: 100%

Structure (SMILES): CC(=O)NCC(O)[C@H]1O[C@@H](n2cc(C)c(=O)[nH]c2=O)C[C@@H]1O (stereo in doubt; [14C]4a)
- Activity [8]: inactive

Structure (SMILES): CCn1c(=O)c(C)cn([C@H]2C[C@H](O)[C@@H](CO)O2)c1=O
- inhibition [6]: 13%
- inhibition [7]: 26%

Structure (SMILES): O=c1[nH]c(=O)n([C@H]2C[C@H](O)[C@@H](CO)O2)cc1I
- inhibition [9]: 31%

Structure (SMILES): CC(=O)Nc1cn([C@H]2C[C@H](O)[C@@H](COP(=O)(O)OP(=O)(O)OP(=O)(O)O)O2)c(=O)[nH]c1=O
- inhibition [10]: Active

Structure (SMILES): CCCC(=O)NC[C@H]1O[C@@H](n2cc(C)c(=O)[nH]c2=O)C[C@@H]1O
- inhibition [11]: 38%
- inhibition [12]: 77%

Structure (SMILES): CC(=O)NCc1cn([C@H]2C[C@H](O)[C@@H](CO)O2)c(=O)[nH]c1=O
- inhibition [13]: 0%
- inhibition [14]: 0%
- Activity [15]: < 0.25%

Structure (SMILES): CCOC1N([C@H]2C[C@H](O)[C@@H](CO)O2)C(=O)NC(=O)C1(C)Br (single isomer, unassigned)
- Ki [16]: 24 µM

Structure (SMILES): Nc1ccn([C@H]2C[C@H](O)[C@@H](CO)O2)c(=O)n1
- inhibition [17]: 10%
- inhibition [18]: 24%

Structure (SMILES): Nc1ccn([C@@H]2O[C@H](COP(=O)(O)OP(=O)(O)OP(=O)(O)O)[C@@H](O)[C@H]2O)c(=O)n1
- Activity [3]: 15%
- Activity [4]: 21%
- Activity [5]: 79%

Structure (SMILES): Nc1nc(=O)n([C@H]2C[C@H](O)[C@@H](CO)O2)cc1I
- inhibition [9]: 64%

Structure (SMILES): CCCn1c(=O)ccn([C@H]2C[C@H](O)[C@@H](CO)O2)c1=O
- inhibition [19]: 18%
- inhibition [20]: 36%
